Screens (PubChem)
HIV Env fusion = inhibitors of HIV-1 Env-driven cell-cell fusion, primary screen, HeLa-JRFL effector, CEM21 target cells, luciferase; hit rate 1.1% among 360,000; inhibition, % at 12.3 µM; AID 651610, 2012;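 active means mean replicate inhibition score of at least 50 and every replicate individually at or above 50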;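 further: 0% = plate neutral controls and 100% = maraviroc near 300 nM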
FN deposition inh = inhibitors of fibronectin matrix deposition, primary screen, AH1F cells, Alexa488-fibronectin fluorescence, plate reader; AH1F fibroblasts, overnight; inhibition, % at 12.6 µM; AID 743247, 2014; hit rate 0.086% among 350,000;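 active means mean inhibition across replicates of 30% or more, regardless of how many single replicates reach that level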;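 further: positive control wells lacked labelled fibronectin entirely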
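Assay system: AH1F fibroblasts / Quantity: 10000 cells per well / Medium: DMEM plus 2% serum, read in PBS / Reagent: labelled fibronectin 24 nM / Dosing: single dose, pinned / Times: 1 h cell attachment, overnight exposure to compound and label / Signal: fluorescence, ex 485 nm, em 525 nm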
FGF22 binding = binders of human FGF22 protein, primary screen, FGF22 synaptogenesis inhibitor project, biophysical, thermal shift, single point. Fibroblast growth factor 22 (Homo sapiens), Q9HCT0. recombinant FGF22 thermal shift, SYPRO orange fluorescence; percent of sucrose octasulfate shift, DMSO zero. activity (Tm shift, normalised), % at 9.99 µM. hit rate 1.5% among 340,000. AID 651658, 2012;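 active means mean Tm shift, scaled 0 neutral to 100 positive control, at about 1.3% or above, every replicate too, limit read from the data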
Target sequence (Q9HCT0 whole entry, looked up): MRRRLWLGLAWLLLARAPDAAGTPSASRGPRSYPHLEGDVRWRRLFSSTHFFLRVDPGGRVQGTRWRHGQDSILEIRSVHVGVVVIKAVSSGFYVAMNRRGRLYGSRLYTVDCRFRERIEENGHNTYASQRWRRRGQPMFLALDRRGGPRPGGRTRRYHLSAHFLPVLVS
PAX8 reporter = inhibitors of PAX8-driven TPO luciferase reporter, primary screen, RMG-I cells, single concentration | SteadyGlo, 24 h | inhibition, % at 12.6 µM | hit rate 1.2% among 360,000;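 active means mean replicate inhibition at least 60% with every replicate also reaching 60%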;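 further: luciferase light reporting Pax8 driven TPO promoter activity; plate controls were median of neutral control wells for no effect and mitoxantrone controls for full effect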
PGC1a acetyl inh = inhibitors of PGC1a acetylation signal, primary screen, cell-based, U2OS, AlphaScreen, inhibitor mode. AlphaScreen anti-acetyl-lysine; with virally co-expressed GCN5 acetyltransferase. inhibition, % at 15.6 µM. hit rate 0.17% among 350,000;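 active means every replicate shows inhibition of at least 40%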;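 further: 0% = neutral control wells and 100% = positive control wells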
EWS-Fli block = EWS/Fli-driven NR0B1 reporter inhibitors, primary screen, A673 cells, NR0B1 luciferase, luminescence, MLPCN library; viability-normalised; inhibition, % at 12.6 µM; hit rate 0.67% among 350,000; AID 651661, 2012;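 active means mean inhibition of at least 50% after viability correction, with every replicate also passing that limit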;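 further: firefly luciferase signal divided by Alamar Blue viability fluorescence both relative to DMSO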
Starred values were filed as active, the others as inactive; i = inactive; nt = no result shown; [ ] = dose if it differs, or a comment. Compounds with a hit are over-represented: about 3.1% of the library has one in this group of screens.

SMILES | HIV Env fusion | FN deposition inh | FGF22 binding | PAX8 reporter | PGC1a acetyl inh | EWS-Fli block
CC(=O)N[C@H]1C=C[C@@H](CC(=O)NCC2CCCCC2)O[C@@H]1CO | -21[16.7 µM] | -4 | 0 | -18 | -6 | 4
C[C@@H]1CCCCO[C@@H](CN(C)S(C)(=O)=O)[C@@H](C)CN([C@H](C)CO)C(=O)c2cc(NS(=O)(=O)c3cccs3)ccc2O1 | -5[16.7 µM] | nt | 0 | nt | 1 | -8
O=C1CN(C(=O)/C=C/c2ccco2)c2ccccc2N1 | 3 | -11 | 44* | 3 | nt | -6
CNC[C@@H]1Oc2cc(-c3ccccc3F)ccc2S(=O)(=O)N([C@H](C)CO)C[C@H]1C | 9[16.7 µM] | 3 | 0 | 17 | -15 | 6
C[C@@H]1CN([C@H](C)CO)C(=O)c2c(c3ccccc3n2C)-c2ccccc2CO[C@@H]1CN(C)Cc1cccnc1 | -37[16.7 µM] | 13 | 0 | 35 | -16 | 26
O=C(O)CCSc1nc2ccccc2s1 | 78* | -14 | nt | nt | -12 | nt
Cc1noc(C)c1NC(=O)N(C)C[C@H]1Oc2ccc(NS(=O)(=O)c3cn(C)cn3)cc2C(=O)N([C@@H](C)CO)C[C@@H]1C | nt | nt | 0 | nt | -8 | -10
O=C1c2cccc(NCCNCCO)c2C(=O)c2cccc(NCCNCCO)c21 | 59* | 3 | -1 | 10 | nt | 59*
Cc1ccccc1Cn1cc(NC(=O)c2noc3c2CC(C(C)(C)C)CC3)cn1 (stereo unspecified) | nt | nt | 0 | nt | 0 | -4
CCCNC(=O)N1CCC2(CC1)CN(S(C)(=O)=O)[C@H](CO)c1c2c2ccc(OC)cc2n1C | nt | nt | 0 | 8 | 9 | 3
COc1ccc(S(=O)(=O)N(C)C[C@@H]2Oc3ccc(NS(=O)(=O)c4ccc(Cl)cc4)cc3C(=O)N([C@@H](C)CO)C[C@H]2C)cc1 | nt | nt | 0 | nt | -6 | -2
C[C@@H]1CCCCO[C@H](CN(C)Cc2ccc(C(F)(F)F)cc2)[C@@H](C)CN([C@@H](C)CO)C(=O)c2cc(NS(=O)(=O)c3ccc(F)cc3)ccc2O1 | 33[16.7 µM] | -12 | -1 | 103* | 6 | 31
O=c1cc(-c2ccc(O)c(O)c2)oc2ccc3ccccc3c12 | i | nt | nt | -20 | nt | 62*
C[C@@H]1CCCCO[C@@H](CN(C)Cc2ccncc2)[C@H](C)CN([C@@H](C)CO)C(=O)c2cc(NS(=O)(=O)c3cn(C)cn3)ccc2O1 | 1[16.7 µM] | nt | 0 | 7 | 8 | 2
C[C@@H]1CN([C@H](C)CO)C(=O)c2cccc(NS(=O)(=O)c3ccccc3)c2O[C@H]1CN(C)C(=O)Nc1ccccc1 | -24[16.7 µM] | 2 | 0 | -11 | 11 | -8
C[C@@H]1CN([C@@H](C)CO)C(=O)c2cc(NS(=O)(=O)c3cccs3)ccc2O[C@@H](C)CCCCO[C@H]1CN(C)Cc1ccc(C(F)(F)F)cc1 | 58*[16.7 µM] | nt | -1 | 84* | -5 | 17
CCNC(=O)COc1ccc(/C=N/NC(=O)c2cccnc2)cc1OC | -1 | 2 | 0 | 11 | -12 | 1
C=CCN([C@H](C(=O)OC)C(C)C)S(=O)(=O)CCNCc1ccccc1 | 62* | -10 | 0 | 5 | 0 | -2
Cc1sc(NC(=O)c2ccco2)c(C(c2cccnc2)N2CCC(C)CC2)c1C (stereo unspecified) | 62* | -3 | nt | 13 | 16 | nt
O=C(C[C@@H]1C[C@@H]2c3cc(NC(=O)C4CCC4)ccc3O[C@@H]2[C@@H](CO)O1)NCc1ccc2c(c1)OCO2 | 79*[16.7 µM] | 12 | 0 | 12 | 3 | -1
O=C1[C@@H]2Cc3c([nH]c4ccccc34)C(c3ccccc3)N2C(=O)CN1C1CCN(Cc2ccccc2)CC1 (stereo partly specified) | 13 | nt | 0 | 19 | 0 | 13
C[C@@H]1CN([C@H](C)CO)C(=O)c2cc(NS(=O)(=O)c3ccc(Cl)cc3)ccc2O[C@H]1CN(C)S(C)(=O)=O | 15[16.7 µM] | nt | nt | nt | -17 | 1
O=C(Nc1cc(F)cc(F)c1)c1ccc(NCCCN2CCCCCC2)c([N+](=O)[O-])c1 | 1 | -5 | 43* | -3 | -15 | -2
COc1cccc(C2=NN(C(=O)c3ccc(C)o3)C(O)(C(F)(F)F)C2)c1 (stereo unspecified) | -24 | 7 | 43* | 9 | nt | 2
CC1(C)N=C(N)N=C(N)N1c1ccc(Oc2ccc(Cl)cc2)c(Cl)c1 | 28 | -7 | 0 | 60* | 3 | 48
COc1cc(/C=C/C(=O)N2CCC=CC2=O)cc(OC)c1OC | i | 5 | 0 | 105* | nt | 70*
